Source: ChEMBL document CHEMBL4138273, “Cysteine-Derived Pleurotin Congeners from the Nematode-Trapping Basidiomycete Hohenbuehelia grisea” (J Nat Prod, 2018)
≈ marks a conversion by molar mass, not a printed value. Calls of active or inactive are those of the source. The calls are words filed in the database; no cut-off is given here.

Legend:
Bacillus subtilis = assay: Antimicrobial activity against Bacillus subtilis DSM10 after 16 to 48 hrs by serial dilution method; assay type: functional
In short: (§1)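 Inoculum was adjusted to 6.7 × 10^5 cells/mL. Top concentration was 67 μg/mL (20 μL of 1 mg/mL stock) or 100 μg/mL (20 μL of 1.5 mg/mL stock). Ethanol (20 μL) served as negative control.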

Escherichia coli = assay: microbe, parasite or virus in culture; conditions: DSM 498
Micrococcus luteus = assay: Antimicrobial activity against Micrococcus luteus DSM 1790 after 16 to 48 hrs by serial dilution method; assay type: functional; in short: as §1
Staphylococcus aureus = assay: Antimicrobial activity against Staphylococcus aureus DSM 346 after 16 to 48 hrs by serial dilution method; assay type: functional; in short: as §1
Mucor plumbeus = assay: Antimicrobial activity against Mucor plumbeus MUCL 49355 after 16 to 48 hrs by serial dilution method; assay type: functional
In short: (§2)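 Yeasts and filamentous fungi were tested by serial dilution in 96-well plates in YMG medium. Inoculum was adjusted to 6.7 × 10^5 cells/mL. Highest tested level was 67 μg/mL (from 20 μL of 1 mg/mL stock) or 100 μg/mL (from 20 μL of 1.5 mg/mL stock). Ethanol (20 μL) was the negative control.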

Yamadazyma tenuis = assay: Antimicrobial activity against Candida tenuis MUCL 29892 after 16 to 48 hrs by serial dilution method; assay type: functional; in short: as §2
[1] = tested on: Schizosaccharomyces pombe; assay: Antimicrobial activity against Schizosaccharomyces pombe DSM 70572 after 16 to 48 hrs by serial dilution method; assay type: functional, organism-based; in short: as §2
Wickerhamomyces anomalus = assay: Antimicrobial activity against Pichia anomala DSM 6766 after 16 to 48 hrs by serial dilution method; assay type: functional; in short: as §2
Candida albicans = assay: Antimicrobial activity against Candida albicans DSM 1665 after 16 to 48 hrs by serial dilution method; assay type: functional; in short: as §2
Rhodotorula glutinis = assay: Antimicrobial activity against Rhodotorula glutinis DSM 10134 after 16 to 48 hrs by serial dilution method; assay type: functional; in short: as §2
Mucor hiemalis = assay: Antimicrobial activity against Mucor hiemalis DSM 2656 after 16 to 48 hrs by serial dilution method; assay type: functional; in short: as §2
[2] = tested on: Mycolicibacterium smegmatis; assay: Antimicrobial activity against Mycobacterium smegmatis DSM 44200 after 16 to 48 hrs by serial dilution method; assay type: functional; in short: as §1
L929 = assay: Cytotoxicity against mouse L929 cells after 5 days by MTT assay; assay type: functional, cell-based; conditions: L929, 120 h
In short: (§3)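 Mouse fibroblast L929 and HeLa-derived KB3.1 cells were seeded at 6 × 10^3 cells/well in 96-well plates. Cells were exposed to compounds for 5 days, and IC50 was determined.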

KB 3-1 = assay: Cytotoxicity against human KB3-1 cells after 5 days by MTT assay; assay type: functional, cell-based; conditions: KB 3-1, 120 h; in short: as §3

Row | Compound | MIC (Bacillus subtilis) | MIC (Staphylococcus aureus) | Activity (Mucor plumbeus) | Activity (Bacillus subtilis) | Activity [1] | Activity (Candida albicans) | Activity (Mucor hiemalis) | Activity (Micrococcus luteus) | Activity (Staphylococcus aureus) | Activity [2] | MIC (Yamadazyma tenuis) | MIC (Wickerhamomyces anomalus; Hansenula anomala) | MIC (Rhodotorula glutinis) | MIC (Mucor plumbeus) | MIC (Mucor hiemalis) | other results
1 | CC1(C)S[C@@H]2[C@H](NC(=O)Cc3ccccc3)C(=O)N2[C@H]1C(=O)O [PENICILLIN G] | 6.3 µg/mL (≈ 18.8 µM) | – | – | – | – | – | – | – | – | – | – | – | – | – | – | –
2 | O=C(O)c1cn(C2CC2)c2cc(N3CCNCC3)c(F)cc2c1=O [CIPROFLOXACIN] | – | – | – | – | – | – | – | – | – | – | – | – | – | – | – | MIC (Escherichia coli): 3.1 µg/mL (≈ 9.36 µM)
3 | CN(C)[C@@H]1C(O)=C(C(N)=O)C(=O)[C@@]2(O)C(O)=C3C(=O)c4c(O)cccc4[C@@](C)(O)[C@H]3[C@H](O)[C@@H]12 [OXYTETRACYCLINE] | – | 6.7 µg/mL (≈ 14.6 µM) | – | – | – | – | – | – | – | – | – | – | – | – | – | MIC (Micrococcus luteus): 0.4 µg/mL (≈ 0.869 µM)
4 | C[C@@H]1CO[C@@H]2C3=C(CC4[C@H](C(=O)O)CCC5[C@@H]1CC[C@]452)C(=O)C(SC[C@H](O)C(=O)O)=CC3=O (stereo partly specified) | – | – | inactive | inactive | inactive | inactive | inactive | inactive | inactive | inactive | – | – | – | – | – | Activity (Yamadazyma tenuis): inactive; Activity (Wickerhamomyces anomalus): inactive; Activity (Rhodotorula glutinis): inactive
5 | CC(=O)N[C@@H](CSC1=CC(=O)C2=C(CC3[C@H](C(=O)O)CCC4[C@@H]5CC[C@]34[C@@H]2OC[C@H]5C)C1=O)C(=O)O (stereo partly specified) | – | – | inactive | inactive | inactive | inactive | inactive | inactive | inactive | inactive | 100 µg/mL (≈ 193 µM) | 66.7 µg/mL (≈ 129 µM) | 33.3 µg/mL (≈ 64.3 µM) | – | – | –
6 | C[C@@H]1CO[C@@H]2C3=C(CC4[C@H](C(=O)O)CCC5[C@@H]1CC[C@]452)C(=O)C=CC3=O (stereo partly specified) | 50 µg/mL (≈ 140 µM) | 33.3 µg/mL (≈ 93.4 µM) | – | – | inactive | – | – | – | – | inactive | 25 µg/mL (≈ 70.1 µM) | 66.7 µg/mL (≈ 187 µM) | 16.7 µg/mL (≈ 46.9 µM) | 100 µg/mL (≈ 281 µM) | 8.3 µg/mL (≈ 23.3 µM) | MIC (Candida albicans): 33.3 µg/mL (≈ 93.4 µM); MIC (Micrococcus luteus): 66.7 µg/mL (≈ 187 µM); IC50 (L929): 7.5 µg/mL (≈ 21 µM); IC50 (KB 3-1): 8.5 µg/mL (≈ 23.8 µM)
7 | NYSTATIN | – | – | – | – | – | – | – | – | – | – | 12.5 µg/mL | – | 16.7 µg/mL | 12.5 µg/mL | 16.7 µg/mL | MIC [1]: 16.7 µg/mL; MIC (Wickerhamomyces anomalus): 16.7 µg/mL; MIC (Candida albicans): 16.7 µg/mL
8 | C[C@@H]1CO[C@@H]2C3=C(C(=O)C=CC3=O)[C@H]3OC(=O)[C@@H]4CC[C@H]5[C@@H]1CC[C@@]25[C@@H]34 (racemic) | 100 µg/mL (≈ 282 µM) | 66.7 µg/mL (≈ 188 µM) | – | – | inactive | inactive | – | inactive | – | inactive | 100 µg/mL (≈ 282 µM) | 66.7 µg/mL (≈ 188 µM) | 33.3 µg/mL (≈ 94 µM) | 100 µg/mL (≈ 282 µM) | 16.7 µg/mL (≈ 47.1 µM) | IC50 (L929): 2.2 µg/mL (≈ 6.21 µM); IC50 (KB 3-1): 2.8 µg/mL (≈ 7.9 µM)
9 | C[C@@H]1CO[C@@H]2c3c(O)cc4scnc4c3C[C@H]3[C@H](C(=O)O)CC[C@H]4[C@@H]1CC[C@@]243 | – | – | inactive | inactive | inactive | inactive | inactive | inactive | inactive | inactive | 100 µg/mL (≈ 250 µM) | 66.7 µg/mL (≈ 167 µM) | 33.3 µg/mL (≈ 83.4 µM) | – | – | –
10 | NC[C@H]1O[C@H](O[C@H]2[C@H](O)[C@@H](O[C@H]3O[C@H](CO)[C@@H](O)[C@H](N)[C@H]3O)[C@H](N)C[C@@H]2N)[C@H](O)[C@@H](O)[C@@H]1O [KANAMYCIN] | – | – | – | – | – | – | – | – | – | – | – | – | – | – | – | MIC [2]: 0.4 µg/mL (≈ 0.826 µM)
